We go through 22 compounds from ChEMBL document CHEMBL5385938 (J Med Chem, 2024).

The test system of series [1] is T47D. The experiment in a line: Cytotoxicity against human T47D cells harboring PI3Kalpha H1047R mutant assessed as reduction in cell viability incubated for 72 hrs by CellTiter-Glo 2.0 luminescent cell viability assay. In kind it is functional, cell-based. For orientation: ATP-based viability assays read luminescence as a measure of living cells.
The test system of series [2] is SK-BR-3. The experiment in a line: Cytotoxicity against human SK-BR-3 cells harboring wildtype PI3Kalpha assessed as reduction in cell viability incubated for 72 hrs by CellTiter-Glo 2.0 luminescent cell viability assay. The following applies: SK-BR-3, 72 h. In kind it is functional, cell-based.
Series [3] is described as follows: Metabolic stability in pooled human hepatocytes assessed as intrinsic clearance. Type of series: ADME, Liver, Hepatocyte. The conditions noted are these: read-out: CLH.
Series [4] deals with T1, Phosphatidylinositol 4,5-bisphosphate 3-kinase catalytic subunit alpha isoform (Homo sapiens, UniProt P42336, H1047R).
Series [5] can be described thus: Selectivity ratio of IC50 for cytotoxicity against human SK-BR-3 cells harboring wild type PI3Kalpha to IC50 for cytotoxicity against human T47D cells harboring PI3Kalpha H1047R mutant. Type of series: functional.
For series [6], the target named is T1, Phosphatidylinositol 4,5-bisphosphate 3-kinase catalytic subunit alpha isoform. The experiment in a line: Inhibition of PI3Kalpha H1047R mutant (unknown origin) using PI(4,5)P2:PS as substrate incubated in presence of ATP by ADP-Glo assay. (In ADP-Glo the light output rises with the ADP produced.)
Series [7] is filed under the species Homo sapiens. In words: Selectivity ratio of IC50 for inhibition of recombinant N-terminal 6-His tagged full length human wildtype PI3Kalpha to IC50 for inhibition of recombinant N-terminal 6-His tagged full length human PI3Kalpha H1047R mutant.
Series [8] has as its target T1, Phosphatidylinositol 4,5-bisphosphate 3-kinase catalytic subunit alpha isoform. The experiment in a line: Inhibition of recombinant N-terminal 6-His tagged full length human PI3Kalpha H1047R mutant using PIP2diC8 and PIP2:PS as substrate incubated for 1 hrs in presence of ATP by fluorescence based plate reader analysis.
Series [9] is described as follows: Volume of distribution at steady state in Beagle dog at 10 mg/kg, po or 2 mg/kg, iv measured upto 24 hrs. The following applies: in vivo. Type of series: ADME, organism-based, Canis lupus familiaris.
Series [10] deals with HCC1954. In words: Antitumor activity against ER-/HER2+ human HCC1954 cells harboring endogenous PI3Kalpha H1047R mutant xenografted in NOD.CB17-Prkdcscid/NCrCr mouse assessed as tumor growth inhibition at 100 mg/kg, ip administered once a day for 14 days relative to control. The conditions noted are these: HCC1954, 336 h, time 14 day, read-out: TGI. Type of series: functional. In outline: (§1)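 HCC1954 xenograft mice (ER-/HER2+ breast line, endogenous PI3Kα H1047R) were dosed IP for 14 days, at 100 mg/kg qd or 80 mg/kg b.i.d. Read-out was tumor growth inhibition or regression (%).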
In general terms: A xenograft is tissue or cells of one species grown in another, often human tumour cells in immunodeficient mice.

Series [11] can be described thus: Oral bioavailability in CD-1 mouse at 100 mg/kg measured upto 24 hrs. Type of series: ADME, organism-based. The conditions noted are these: in vivo.
A short description of series [12]: Oral bioavailability in Sprague-Dawley rat at 100 mg/kg measured upto 24 hrs. In kind it is ADME, organism-based. The conditions noted are these: in vivo.
For series [13], the system named is Mus musculus. In words: In vivo inhibition of AKT phosphorylation in NOD.CB17-Prkdcscid/NCrCr mouse xenografted with ER-/HER+ human HCC1954 cells harboring PI3Kalpha H1047R mutant at 100 to 300 mg/kg, po measured upto 8 hrs by immunoblotting analysis. Type of series: functional, organism-based. The conditions noted are these: dose 100-300 mg/kg.
The nature of series [14]: Drug uptake in NOD.CB17-Prkdcscid/NCrCr mouse xenografted with ER-/HER+ human HCC1954 cells harboring PI3Kalpha H1047R mutant at 60 to 120 mg/kg, ip administered as single dose and measured upto 8 hrs. The following applies: in vivo, dose 60-120 mg/kg. In kind it is ADME, organism-based.
The nature of series [15]: Volume of distribution at steady state in CD-1 mouse at 100 mg/kg, po or 3 mg/kg, iv measured upto 24 hrs. Type of series: ADME, organism-based. The following applies: in vivo.
A short description of series [16]: In vivo inhibition of AKT phosphorylation in NOD.CB17-Prkdcscid/NCrCr mouse xenografted with ER-/HER+ human HCC1954 cells harboring PI3Kalpha H1047R mutant at 60 mg/kg, ip administered as single dose and measured after 8 hrs by immunoblotting analysis relative to control. In kind it is functional. In outline:
(§2)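 HCC1954 tumor-bearing mice received a single IP dose of 60 or 120 mg/kg. Tumor pAKT modulation was measured at 1 h and 8 h post dose, relative to control.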

Series [17] can be described thus: Volume of distribution at steady state in Sprague-Dawley rat at 100 mg/kg, po or 3 mg/kg, iv measured upto 24 hrs. Type of series: ADME, organism-based. The conditions noted are these: in vivo.
Series [18] in a line: Half-life in Sprague-Dawley rat at 3 mg/kg, iv measured upto 24 hrs. Type of series: ADME, organism-based. The following applies: in vivo.
The nature of series [19]: In vivo inhibition of AKT phosphorylation in NOD.CB17-Prkdcscid/NCrCr mouse xenografted with ER-/HER+ human HCC1954 cells harboring PI3Kalpha H1047R mutant at 120 mg/kg, ip administered as single dose and measured after 8 hrs by immunoblotting analysis relative to control. In kind it is functional. In outline:
as §2

Series [20] in a line: Oral bioavailability in Beagle dog at 10 mg/kg measured upto 24 hrs. Type of series: ADME, organism-based, Canis lupus familiaris. The following applies: in vivo.
The test system of series [21] is HCC1954. In words: Antitumor activity against ER-/HER2+ human HCC1954 cells harboring endogenous PI3Kalpha H1047R mutant xenografted in NOD.CB17-Prkdcscid/NCrCr mouse assessed as tumor regression at 80 mg/kg, ip administered twice daily for 14 days relative to control. In kind it is functional. The conditions noted are these: time 14 day. In outline: as §1
Series [22] in a line: Half-life in CD-1 mouse at 3 mg/kg, iv measured upto 24 hrs. The conditions noted are these: in vivo. In kind it is ADME, organism-based.
A short description of series [23]: Half-life in Beagle dog at 2 mg/kg, iv measured upto 24 hrs. In kind it is ADME, organism-based, Canis lupus familiaris. The following applies: in vivo.

Active and inactive are the calls of the source. The rule behind the calls is not given here. Where only a bound is given, the exact number is not on record here.

T1 sequence (P42336 whole entry H1047R, canonical isoform): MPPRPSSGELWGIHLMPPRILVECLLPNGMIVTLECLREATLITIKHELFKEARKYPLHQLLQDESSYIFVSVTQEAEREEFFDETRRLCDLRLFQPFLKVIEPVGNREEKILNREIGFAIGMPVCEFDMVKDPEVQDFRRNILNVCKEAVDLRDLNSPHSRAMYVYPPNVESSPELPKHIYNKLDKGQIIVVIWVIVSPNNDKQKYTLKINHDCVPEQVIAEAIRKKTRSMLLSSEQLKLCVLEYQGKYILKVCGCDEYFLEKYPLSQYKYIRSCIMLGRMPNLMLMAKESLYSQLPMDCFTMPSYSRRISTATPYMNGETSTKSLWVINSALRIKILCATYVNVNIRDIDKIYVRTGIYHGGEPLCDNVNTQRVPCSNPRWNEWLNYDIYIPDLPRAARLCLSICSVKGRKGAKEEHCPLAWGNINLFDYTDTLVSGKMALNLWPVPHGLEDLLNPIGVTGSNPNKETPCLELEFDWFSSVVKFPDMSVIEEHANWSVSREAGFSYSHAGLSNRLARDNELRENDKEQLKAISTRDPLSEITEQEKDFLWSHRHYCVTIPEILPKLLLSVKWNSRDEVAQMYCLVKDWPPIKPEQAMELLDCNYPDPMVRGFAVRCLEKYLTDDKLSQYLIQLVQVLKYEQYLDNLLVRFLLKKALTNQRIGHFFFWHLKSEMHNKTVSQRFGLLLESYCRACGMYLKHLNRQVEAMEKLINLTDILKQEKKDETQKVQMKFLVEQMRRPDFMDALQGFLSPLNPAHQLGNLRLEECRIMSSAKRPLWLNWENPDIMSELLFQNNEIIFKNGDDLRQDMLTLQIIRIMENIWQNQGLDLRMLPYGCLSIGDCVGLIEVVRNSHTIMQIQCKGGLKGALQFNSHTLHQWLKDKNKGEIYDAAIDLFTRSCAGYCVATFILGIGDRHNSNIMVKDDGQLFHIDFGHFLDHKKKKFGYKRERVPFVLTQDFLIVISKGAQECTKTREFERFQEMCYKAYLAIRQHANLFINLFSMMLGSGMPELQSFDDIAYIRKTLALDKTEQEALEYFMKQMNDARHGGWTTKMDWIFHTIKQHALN

For `Cc1cc([C@@H](C)Nc2cccc(F)c2C(=O)O)c2nc(N3CCC(F)(F)CC3)c(C#N)c(=O)n2c1`, in series [1], the IC50 was determined as 566 nM.

With `Cc1cc([C@@H](C)Nc2ccc(Cl)cc2C(=O)O)c2nc(N3CCC(F)(F)CC3)c(C#N)c(=O)n2c1`, in [1], the half-maximal inhibitory concentration (IC50) was 627 nM.

Regarding `Cc1cc([C@@H](C)Nc2ccccc2C(=O)O)c2nc(N3CCC(C)(C)CC3)c(C#N)c(=O)n2c1`, the results for the concentration for half-maximal inhibition (IC50) in series [2] and in series [1] were > 10000 nM and 151 nM, respectively. In series [3], the CLint scaled amounted to 76 mL/min/kg.

For the compound `Cc1cc([C@@H](C)Nc2ccccc2C(=O)O)c2nc(N3CCCCC3)c(C#N)c(=O)n2c1`, the IC50 was 9940 nM in series [2] and 86 nM in [1]. Moreover, in series [3], the CLint scaled was determined as 79 mL/min/kg.

Take `Cc1cc([C@@H](C)Nc2ccccc2C(=O)O)c2nc(N3CC(F)(F)C3)c(C#N)c(=O)n2c1`: the IC50 is > 10000 nM in [2] and 56 nM in series [1]. The CLint scaled in series [3] came to 24 mL/min/kg.

`Cc1cc(C(C)Nc2ccccc2C(=O)O)c2nc(N3CCCCC3)ncc2c1` (centres undefined): the half-inhibitory concentration (IC50) in series [2] and in [1] was > 10000 nM in each case.

`Cc1ccccc1C1NC(=O)c2cc(NC3COC3)cc(NC(=O)c3csc4ccccc34)c21` (centres undefined): the IC50 in series [4] is ≤ 100 nM.

Take `Cc1cc([C@@H](C)Nc2ccccc2C(=O)O)c2nc(N3CC4(C3)CC(F)(F)C4)c(C#N)c(=O)n2c1`: the half-inhibitory concentration (IC50) in [2] and in series [1] was > 10000 nM each time. In series [3], the CLint scaled came out at 118 mL/min/kg.

In the case of `Cc1cc([C@@H](C)Nc2ccc(Cl)nc2C(=O)O)c2nc(N3CCC(F)(F)CC3)c(C#N)c(=O)n2c1`, in [1], the IC50 was 304 nM.

In the case of `Cc1cc([C@@H](C)Nc2ccccc2C(=O)O)c2oc(N3CCC(C)(C)CC3)c(C)c(=O)c2c1`, the half-inhibitory concentration (IC50) in series [2] was 9080 nM; in [1], 160 nM. Moreover, the “Ratio IC50” value in [5] was found to be 57.

As for `Cc1cc([C@@H](C)Nc2nccnc2C(=O)O)c2nc(N3CCC(F)(F)CC3)c(C#N)c(=O)n2c1`, the IC50 in series [1] is 3720 nM.

In the case of `Cc1cc([C@@H](C)Nc2ccccc2C(=O)O)c2nc(C3CCC(F)(F)CC3)c(C#N)c(=O)n2c1`, the IC50 was > 10000 nM in series [2] and 246 nM in series [1]. Also, the CLint scaled in series [3] stood at 12 mL/min/kg.

On to `Cc1cc([C@@H](C)Nc2ccccc2C(=O)O)c2nc(N3CCCCC3)cc(=O)n2c1`, for which the half-inhibitory concentration (IC50) in [2] was > 10000 nM; in series [6], 411 nM; in series [1], 1110 nM. In addition, the “Ratio IC50” value in series [5] worked out at 9. Moreover, the CLint scaled in [3] was 181 mL/min/kg.

As to `Cc1cc([C@@H](C)Nc2ccccc2C(=O)O)c2nc(N3CCCC3)c(C#N)c(=O)n2c1`, the IC50 in [2] was > 10000 nM; in series [1], 135 nM. In series [3], the CLint scaled was determined as 78 mL/min/kg.

Regarding `Cc1cc([C@@H](C)Nc2ccccc2C(=O)O)c2nc(N3CC4CC(C3)C4(F)F)c(C#N)c(=O)n2c1`, the IC50 was > 10000 nM in [2] and 71 nM in series [1]. Further, the CLint scaled in series [3] amounted to 39 mL/min/kg.

`Cc1cc([C@@H](C)Nc2ccccc2C(=O)O)c2nc(N3CCCCC3)c(F)c(=O)n2c1`: the CLint scaled in [3] was found to be 862 mL/min/kg.

Consider `Cc1cc([C@@H](C)Nc2cscc2C(=O)O)c2nc(N3CCC(F)(F)CC3)c(C#N)c(=O)n2c1`, for which, in series [1], the IC50 was 183 nM.

Take `Cc1cc([C@@H](C)Nc2ccccc2C(=O)O)c2oc(N3CCCCC3)cc(=O)c2c1`: the Ratio IC50 in [7] was found to be 13.5. For the same compound, the half-inhibitory concentration (IC50) in series [8] was < 500 nM.

For the compound `Cc1cc(C(C)Nc2ccccc2C(=O)O)c2nc(N3CCC(C)(C)CC3)n(C)c(=O)c2c1` (centres undefined), the IC50 in series [2] was > 10000 nM; in series [1], 6240 nM. For the same compound, the “Ratio IC50” value in series [5] stood at 2.

On to `Cc1cc([C@@H](C)Nc2ccccc2C(=O)O)c2nc(N3CCC(F)(F)CC3)c(C#N)c(=O)n2c1`, for which the Vdss is 1.5 L/kg in series [9], 13.6 L/kg in [15] and 4.8 L/kg in [17]. The inhibition in vivo at 100 mg/kg in [10] came to 88%. In addition, the F came to 48% in series [11], 57% in series [12] and 7% in [20]. Further, the IC50 in series [2] was 8970 nM; in series [6], 73 nM; in series [1], 48 nM. The inhibition entry in series [13] is “inactive”. For the same compound, the Drug uptake entry in series [14] was “Active”. In [16], the inhibition in vivo at 60 mg/kg was determined as 42%. The t1/2 in [18] came out at 3.5 h; in series [22] it was 2 h; in [23] it was 0.7 h. Further, the CLint scaled in series [3] was 29 mL/min/kg. This compound also registered an inhibition in vivo at 120 mg/kg in [19] of 81%. In addition, the Activity in series [21] is reported as -34%.

As for `Cc1cc([C@@H](C)Nc2ccccc2C(=O)O)c2nc(N3CCCCC3)c(C)c(=O)n2c1`, the IC50 in series [2] is > 10000 nM; in [1], 120 nM. Moreover, the “Ratio IC50” value in series [5] came to 83. Further, the CLint scaled in [3] stood at 340 mL/min/kg.

On to `Cc1cc([C@@H](C)Nc2ccccc2C(=O)O)c2nc(N3CCS(=O)(=O)CC3)c(C#N)c(=O)n2c1`, for which the IC50 in series [2] and in series [1] was > 10000 nM throughout. Further, the CLint scaled in [3] amounted to 5 mL/min/kg.

As usually defined, the IC50 is the concentration that gives 50% inhibition.
